Here are results for five compounds from ChEMBL document CHEMBL1159376, “Potential cancer chemopreventive constituents of the seeds of Dipteryx odorata (tonka bean)” (J Nat Prod, 2003).

One assay can be described thus: tissue or blood. As to conditions: Mus musculus, Mammary gland, read-out: INH.
Assay [1] in a line: Chemoprevention index, ratio of IC50 for mouse Hepa-1c1c7 cells to drug level required to double quinone reductase activity in mouse Hepa-1c1c7 cells. It counts as functional.
Assay [2] in a line: Growth inhibition of mouse Hepa-1c1c7 cells. It counts as functional, cell-based.
Assay [3] in a line: Inhibition of 7,12-dimethylbenz[a]anthracene-induced […] lesions in mouse mammary organ culture model at 10 ug/ml. It counts as functional. As to conditions: Mammary gland. The method in brief:
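Mouse mammary glands in organ culture with 7,12-dimethylbenz[a]anthracene-induced preneoplastic lesions. Samples were tested at 10 µg/mL, with sulforaphane at 1 µg/mL as positive control. The read-out was percent inhibition of lesion formation.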

Molecules are shown by their SMILES.

By IC50 is commonly meant the concentration that gives 50% inhibition. A lower IC50 goes with inhibition by little substance. In the case of `C[S+]([O-])CCCCN=C=S` (centres undefined) [SULFORAPHANE], in “tissue or blood”, the inhibition at 1 µg/mL was 83.7%. Also, the Ratio in assay [1] amounted to 7.2. This compound returned an IC50 in assay [2] of 27.3 µM.

Take `COc1cc(C2Oc3c(OC)cc(/C=C/C=O)cc3C2CO)ccc1O` (racemic): the Ratio in assay [1] was determined as 3.2. The compound also came in with an IC50 in assay [2] of 48.5 µM.

Turning to `O=C(/C=C/c1ccc(O)cc1)c1ccc(O)cc1O` [ISOLIQUIRITIGENIN], the Ratio in assay [1] turned out to be 7.2. In addition, the inhibition at 10 µg/mL in assay [3] came to 76%. The compound also yielded an IC50 in assay [2] of 27.3 µM.

For the compound `O=C1/C(=C/c2ccc(O)c(O)c2)Oc2cc(O)ccc21` [SULFURETIN], in assay [1], the Ratio was found to be 3.8. For the same compound, the inhibition at 10 µg/mL in assay [3] amounted to 58.5%. The compound also displayed an IC50 in assay [2] of 78.5 µM.

As to `COc1cc(/C=C2\Oc3cc(O)ccc3C2=O)ccc1O`, the Ratio in assay [1] is recorded as 5.4. The compound also gave an inhibition at 10 µg/mL in assay [3] of 48.2%. Also, it took 34.6 µM to reach half-maximal inhibition in assay [2] (IC50).
